Laboratory results published in ChEMBL document CHEMBL1828575, “Design, synthesis and antiproliferative activities of biarylolefins based on polyhydroxylated and carbohydrate scaffolds” (Eur J Med Chem, 2011).
Activity calls are given as the source filed them. No cut-off for these calls is given here.

Key:
Ovis aries = organism: Ovis aries; experiment: Inhibition of sheep brain tubulin polymerization at 10 uM
Outline: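 Microtubule protein from sheep brain, purified by two assembly/disassembly cycles (37 °C/0 °C), in 100 mM MES pH 6.6, 1 mM EGTA, 0.5 mM MgCl₂. Compounds in DMSO were tested at a single concentration, with incubation at 37 °C for 10 min and then 0 °C for 5 min before measuring assembly rate, following a modified Guénard protocol.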

[1] = Cytotoxicity against human NCI60 cells assessed as cellular growth at 10 uM after 48 hrs by SRB assay relative to untreated control; type: functional
Outline: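 NCI-60 panel lines grown in RPMI 1640 with 5% FBS and 2 mM L-glutamine. Plated at 5000–40,000 cells/well and preincubated 24 h at 37 °C, 5% CO₂, with time-zero plates fixed in TCA. Compounds, dissolved in DMSO and diluted in medium, were applied for 48 h. Cells were TCA-fixed (10% final for adherent, 16% for suspension) and stained with 0.4% SRB in 1% acetic acid. Dye was solubilised in 10 mM Tris base and read at 515 nm; growth was expressed as a percentage of untreated control.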

PC-3 [2] = experiment: Cytotoxicity against human PC3 cells at 10^-6 M after 72 hrs by MTS assay; type: functional; details: PC-3, 72 h, read-out: GI
Outline: (§1)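 Preliminary screen at 10^-5 and 10^-6 M. Cells were grown in RPMI with 10% fetal calf serum plus penicillin, streptomycin and fungizone under 5% CO₂, plated in 96-well plates, and dosed 24 h later from DMSO stocks (1% DMSO final, same in controls). After 72 h, MTS was added for 3 h at 37 °C and absorbance read at 490 nm. Inhibition was calculated as (1 − OD treated/OD control) × 100, in triplicate.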

SF-268 [3] = experiment: Cytotoxicity against human SF268 cells at 10^-6 M after 72 hrs by MTS assay; type: functional; details: SF-268, 72 h, read-out: GI; outline: as §1
SK-OV-3 [4] = experiment: Cytotoxicity against human SKOV3 cells at 10^-6 M after 72 hrs by MTS assay; type: functional; details: SK-OV-3, 72 h, read-out: GI; outline: as §1
OVCAR-8 [5] = experiment: Cytotoxicity against human OVCAR8 cells at 10^-6 M after 72 hrs by MTS assay; type: functional; details: OVCAR-8, 72 h, read-out: GI; outline: as §1
MIA PaCa-2 [6] = experiment: Cytotoxicity against human MIAPaCa2 cells at 10^-6 M after 72 hrs by MTS assay; type: functional; details: MIA PaCa-2, 72 h, read-out: GI
HL-60 [7] = experiment: Cytotoxicity against human HL60 cells at 10^-6 M after 72 hrs by MTS assay; type: functional; details: HL-60, 72 h, read-out: GI
Outline: (§2)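 Cells grown in RPMI with 10% fetal calf serum, penicillin, streptomycin and fungizone under 5% CO₂. Plated in 96-well plates and dosed 24 h later with compound in DMSO (1% final DMSO; controls got DMSO alone). After 72 h, MTS was added for 3 h at 37 °C and A490 read. Inhibition = (1 − OD treated/OD control) × 100, in triplicate.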

[8] = Cytotoxicity against human HL60R cells at 10^-6 M after 72 hrs by MTS assay; type: functional; details: read-out: GI; outline: as §2
K562 [9] = experiment: Cytotoxicity against human K562 cells at 10^-6 M after 72 hrs by MTS assay; type: functional; details: K562, 72 h, read-out: GI; outline: as §2
HCT-116 [10] = experiment: Cytotoxicity against human HCT116 cells at 10^-5 M after 72 hrs by MTS assay; type: functional; details: HCT-116, 72 h, read-out: GI; outline: as §2
HT-29 [11] = experiment: Cytotoxicity against human HT-29 cells at 10^-5 M after 72 hrs by MTS assay; type: functional; details: HT-29, 72 h, read-out: GI; outline: as §2
HCT-15 [12] = experiment: Cytotoxicity against human HCT15 cells at 10^-5 M after 72 hrs by MTS assay; type: functional; details: HCT-15, 72 h, read-out: GI; outline: as §2
MCF7 [13] = experiment: Cytotoxicity against human MCF7 cells at 10^-5 M after 72 hrs by MTS assay; type: functional; details: MCF7, 72 h, read-out: GI
[14] = Cytotoxicity against human MDA231 cells at 10^-5 M after 72 hrs by MTS assay; type: functional; details: MDA-MB-231, 72 h, read-out: GI; outline: as §1
A549 [15] = experiment: Cytotoxicity against human A549 cells at 10^-5 M after 72 hrs by MTS assay; type: functional; details: A549, 72 h, read-out: GI; outline: as §2
PC-3 [16] = experiment: Cytotoxicity against human PC3 cells at 10^-5 M after 72 hrs by MTS assay; type: functional; details: PC-3, 72 h, read-out: GI; outline: as §1
SF-268 [17] = experiment: Cytotoxicity against human SF268 cells at 10^-5 M after 72 hrs by MTS assay; type: functional; details: SF-268, 72 h, read-out: GI; outline: as §1
SK-OV-3 [18] = experiment: Cytotoxicity against human SKOV3 cells at 10^-5 M after 72 hrs by MTS assay; type: functional; details: SK-OV-3, 72 h, read-out: GI; outline: as §1
OVCAR-8 [19] = experiment: Cytotoxicity against human OVCAR8 cells at 10^-5 M after 72 hrs by MTS assay; type: functional; details: OVCAR-8, 72 h, read-out: GI; outline: as §1
MIA PaCa-2 [20] = experiment: Cytotoxicity against human MIAPaCa2 cells at 10^-5 M after 72 hrs by MTS assay; type: functional; details: MIA PaCa-2, 72 h, read-out: GI
HL-60 [21] = experiment: Cytotoxicity against human HL60 cells at 10^-5 M after 72 hrs by MTS assay; type: functional; details: HL-60, 72 h, read-out: GI; outline: as §2
[22] = Cytotoxicity against human HL60R cells at 10^-5 M after 72 hrs by MTS assay; type: functional, HL-60; details: read-out: GI; outline: as §2
K562 [23] = experiment: Cytotoxicity against human K562 cells at 10^-5 M after 72 hrs by MTS assay; type: functional; details: K562, 72 h, read-out: GI; outline: as §2
HCT-116 [24] = experiment: Cytotoxicity against human HCT116 cells at 10^-6 M after 72 hrs by MTS assay; type: functional; details: HCT-116, 72 h, read-out: GI; outline: as §2
HT-29 [25] = experiment: Cytotoxicity against human HT-29 cells at 10^-6 M after 72 hrs by MTS assay; type: functional; details: HT-29, 72 h, read-out: GI; outline: as §2
HCT-15 [26] = experiment: Cytotoxicity against human HCT15 cells at 10^-6 M after 72 hrs by MTS assay; type: functional; details: HCT-15, 72 h, read-out: GI; outline: as §2
MCF7 [27] = experiment: Cytotoxicity against human MCF7 cells at 10^-6 M after 72 hrs by MTS assay; type: functional; details: MCF7, 72 h, read-out: GI
[28] = Cytotoxicity against human MDA231 cells at 10^-6 M after 72 hrs by MTS assay; type: functional; details: MDA-MB-231, 72 h, read-out: GI; outline: as §1
A549 [29] = experiment: Cytotoxicity against human A549 cells at 10^-6 M after 72 hrs by MTS assay; type: functional; details: A549, 72 h, read-out: GI; outline: as §2

Structure (SMILES) | tubulin polymerization inhibition call (active/not active) (Ovis aries) | inhibition of growth at 1 µM (PC-3 [2]) | inhibition of growth at 1 µM (SF-268 [3]) | inhibition of growth at 1 µM (SK-OV-3 [4]) | inhibition of growth at 1 µM (OVCAR-8 [5]) | inhibition of growth at 1 µM (MIA PaCa-2 [6]) | inhibition of growth at 1 µM (HL-60 [7]) | inhibition of growth at 1 µM [8] | inhibition of growth at 1 µM (K562 [9]) | inhibition of growth at 10 µM (HCT-116 [10]) | inhibition of growth at 10 µM (HT-29 [11]) | inhibition of growth at 10 µM (HCT-15 [12]) | inhibition of growth at 10 µM (MCF7 [13]) | inhibition of growth at 10 µM [14] | inhibition of growth at 10 µM (A549 [15]) | inhibition of growth at 10 µM (PC-3 [16]) | inhibition of growth at 10 µM (SF-268 [17]) | inhibition of growth at 10 µM (SK-OV-3 [18]) | inhibition of growth at 10 µM (OVCAR-8 [19]) | inhibition of growth at 10 µM (MIA PaCa-2 [20]) | other results
COc1cc([C@@H]2c3cc4c(cc3C[C@H]3COC(=O)[C@@H]32)OCO4)cc(OC)c1OC | Active | – | – | – | – | – | – | – | – | – | – | – | – | – | – | – | – | – | – | – | –
COc1cc(/C(=C2\O[C@@H]([C@H](O)CO)[C@H]3OC(C)(C)O[C@@H]23)c2cccc(N)c2)cc(OC)c1OC | inactive | – | – | – | – | – | – | – | – | – | – | – | – | – | – | – | – | – | – | – | Activity [1]: 103%
COc1cc(/C(=C2\O[C@@H]([C@H]3COC(C)(C)O3)[C@H]3OC(C)(C)O[C@@H]23)c2cccc([N+](=O)[O-])c2)cc(OC)c1OC | – | 2% | 12% | 15% | 0% | 4% | 2% | 13% | 8% | 8% | 0% | 5% | 11% | 16% | 12% | 0% | 20% | 40% | 0% | 0% | inhibition of growth at 10 µM (HL-60 [21]): 22%; inhibition of growth at 10 µM [22]: 29%; inhibition of growth at 10 µM (K562 [23]): 9%; inhibition of growth at 1 µM (HCT-116 [24]): 5%; inhibition of growth at 1 µM (HT-29 [25]): 7%; inhibition of growth at 1 µM (HCT-15 [26]): 6%; inhibition of growth at 1 µM (MCF7 [27]): 7%; inhibition of growth at 1 µM [28]: 0%; inhibition of growth at 1 µM (A549 [29]): 10%
COc1cc(C(=C(CO)CO)c2cc(OC)c(OC)c(OC)c2)cc(OC)c1OC | inactive | 18% | 13% | 13% | 0% | 0% | 17% | 17% | 4% | 0% | 0% | 22% | 31% | 42% | 13% | 26% | 35% | 14% | 0% | 0% | inhibition of growth at 10 µM (HL-60 [21]): 40%; inhibition of growth at 10 µM [22]: 0%; inhibition of growth at 10 µM (K562 [23]): 25%; inhibition of growth at 1 µM (HCT-116 [24]): 6%; inhibition of growth at 1 µM (HT-29 [25]): 0%; inhibition of growth at 1 µM (HCT-15 [26]): 8%; inhibition of growth at 1 µM (MCF7 [27]): 8%; inhibition of growth at 1 µM [28]: 0%; inhibition of growth at 1 µM (A549 [29]): 0%
